Screens (PubChem BioAssay)
Mdm2-MdmX inh: inhibitors of human Mdm2/MdmX interaction | O15151+Q00987 | SaOS-2 split-luciferase Mdm2/MdmX complementation, luminescence | inhibition, % at 8 µM | actives 3% (n = 330,000) | AID 485346;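 active = inhibition of at least 50% at 8 µM in the primary screen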
SKKanGAS inh: blocks kanamycin growth of S. pyogenes SKKanGAS strain; BacTiter-Glo, 6 h; inhibition, % at 7.5 µM; actives 1.3% (n = 300,000);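 active = mean replicate score, as percent of positive control median, at least 50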;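 note: strain carries kanamycin resistance gene driven by streptokinase promoter and grows in 40 µg/ml kanamycin; loss of luminescence reflects streptokinase promoter inhibition or plain growth inhibition; 0% = median of DMSO wells and 100% = positive control at its reference dose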
Lmaj promast: Leishmania major promastigote growth inhibition; Leishmania major promastigotes, resazurin fluorescence viability; inhibition, % at 10 µM; actives 9% (n = 200,000); AID 1063; in the data active = inhibition above about 50%;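 note: promastigotes grown with compound for 44 hours at 28 °C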
T cruzi repl: blocks replication of Trypanosoma cruzi | T. cruzi beta-gal in NIH3T3, luminescence, 90 h | inhibition, % (concentration not given with the values) | actives 1.4% (n = 300,000) | AID 1885;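 active = mean inhibition across valid replicates above about 55%, limit read from the data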;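 note: signal also drops with host cell toxicity which is not excluded here; 0% = plate median of DMSO wells and 100% = zero luminescence signal; higher percent means less beta-gal luminescence so fewer parasites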
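assay system = mouse NIH/3T3 fibroblasts infected with β-gal-expressing T. cruzi Tulahuen C4 | input = 5,000 NIH/3T3 host cells per well | buffer or medium = DMEM plus 2% FBS | timing = 3 h host attachment, then at least 90 h co-culture | measured by = GalScreen luminescence, 60 min | evaluation = luminescence reflecting intracellular parasite burden, expressed as percent inhibition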
CSC inhib: cancer stem cell inhibition. AID 2717. inhibition, % at 7.5 µM. cancer stem cell-like cells viability, luminescence. actives 1.1% (n = 300,000); in the data active = inhibition above about 75%; tested in HMLE shEcad cells
Beta cell apopt: blocks beta cell apoptosis | actives 0.8% (n = 300,000) | INS-1E cytokine-induced death, ATP luminescence, 48 h; percent of positive-control rescue, neutral wells zero | protection from apoptosis, % (test concentration not listed);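 active = Every replicate reaches about 75%, or at least half do and their mean reaches it too, limit read from the data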;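 note: 0% = cytokine-treated negative control wells and 100% = positive control rescue; higher means more ATP so stronger rescue from cytokine killing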
* = called active by the depositor; ? = inconclusive; nt = no result shown. A selection: hits, their analogues and other compounds. The true share with any hit is near 9.4%.

SMILES	Mdm2-MdmX inh	SKKanGAS inh	Lmaj promast	T cruzi repl	CSC inhib	Beta cell apopt
Cc1ccc(N/N=C/c2c(O)n(-c3ccccc3)c(=O)[nH]c2=O)cc1	-23	-8	92*	26	96*	-14
CCCCCn1c(=O)c(C(=O)Nc2ncccc2C)c(O)c2ccccc21	18	101*	nt	28	-3	88*
O=C(COc1ccc(Cl)cc1)NC1CN2CCC1CC2 (stereo unspecified)	-1	-3	99*	7	-10	2
C[C@]12CCC3C(CC[C@H]4C[C@@H](O)CC[C@]34C)C1C[C@@H](Br)[C@@H]2O (stereo partly specified)	4	nt	nt	nt	6	-1
CC(=O)OC1N=C(c2ccccc2)c2cc(Br)ccc2NC1=O (stereo unspecified)	6	-9	85*	5	-4	-2
CCOC(=O)c1c(NC(=O)c2c(N)n(CCCOC)c3nc4ccccc4nc23)sc2c1CCCC2	49	56*	-6	64*	3	2
CN1C(=O)C(=Cc2c(OCc3cnc(Cl)s3)ccc3ccccc23)C(=O)N(C)C1=O	-10	-13	89*	3	10	-1
COc1cc(C(=O)Nc2ccc(Br)cc2C(=O)c2ccccc2Cl)cc(OC)c1OC	15	8	51*	6	9	2
CC(=NCc1cccnc1)c1c(O)n(-c2ccc(Cl)cc2)c(=O)[nH]c1=O	7	-2	nt	-12	-6	-6
CCCCn1c(O)c(/C=C2/C=CC=N2)c(=O)[nH]c1=O	-18	-2	nt	-4	10	3
COC(=O)C(O)(c1ccc(N(C)C(=O)OC(C)C)cc1)C(F)(F)F (stereo unspecified)	12	-6	92*	11	-10	3
CC(=O)OC1(Cc2ccccc2)CN2CCC1c1ccccc12 (stereo unspecified)	-12	5	63*	-1	28	-2
CCOC(=O)N(C)c1ccc(C(O)(C(=O)OCC)C(F)(F)F)cc1 (stereo unspecified)	17	4	99*	-15	-9	-3
Clc1cccc(CNCCc2ccc3c(c2)OCO3)c1	-23	0	nt	43	-4	-5
COc1ccc(C(=O)OC2C[C@H]3CC[C@@H](C2)N3O)cc1OC (stereo partly specified)	14	12	nt	-15	-9	0
Oc1ccccc1/C=N/NP(=S)(c1ccccc1)c1ccccc1	-32	12	9	10	97*	6
Clc1ccc(CNCCc2ccc3c(c2)OCO3)cc1	22	2	nt	41	7	-12
Cc1ccc(CN2C3CCCC2CC(NC(=O)Nc2cccc(F)c2)C3)cc1 (stereo unspecified)	36	-4	96*	45	25	1
CCn1c(P(C)(=O)O)nc2cc(NC(=O)c3ccccc3F)ccc21	-13	4	-10	-13	0	3
Cc1nc2cc([N+](=O)[O-])ccc2c(=O)n1-c1ccccc1[N+](=O)[O-]	7	-10	2	59*	nt	4
CCCCCn1c(=O)c(C(=O)Nc2nc3ccccc3[nH]2)c(O)c2ccccc21	21	31	nt	-33	8	80*
COc1cc(/C=C/[N+](=O)[O-])ccc1O	34	3	97*	-17	1	-9
O=C(N/N=C/c1c(O)n(CCc2ccccc2)c(=O)[nH]c1=O)c1ccccc1O	-2	103*	nt	-10	-2	-2
CN(C)[C@@H]1C(=O)C(C(N)=O)=C(O)[C@@]2(O)C(=O)C3=C(O)c4c(O)ccc(Cl)c4[C@@](C)(O)[C@H]3C[C@@H]12	nt	109*	nt	0	-4	nt
O=C(CCN1CCOCC1)NCC(=O)Nc1ccc(Br)cc1C(=O)c1ccccc1	-16	-3	-3	-1	11	-7
SMILES	Mdm2-MdmX inh	SKKanGAS inh	Lmaj promast	T cruzi repl	CSC inhib	Beta cell apopt
Cc1ccc(-n2nc(C)c3c2NC(=O)CSC3c2ccc3c(c2)OCO3)cc1 (stereo unspecified)	35	12	-1	6	-7	-3
CCOC(=O)c1cncn1[C@@H](C)c1ccccc1	-1	nt	nt	nt	-10	-2
COc1ccc(N2C(=O)/C(=C/C=C/c3ccccc3[N+](=O)[O-])C(=O)NC2=S)cc1	12	-10	92*	-11	nt	nt
COc1ccccc1OCCCn1cc(C=O)c2ccccc21	18	-1	4	-1	-11	2
CN(C)c1ccc(/C=C/c2cc[n+](C)c3ccccc23)cc1	nt	nt	100*	nt	nt	nt
N#Cc1ccc(OCC(=O)N2CCN(Cc3ccc4c(c3)OCO4)CC2)cc1	10	6	76*	-7	5	-3
CCOc1ccc(N2C(=O)NC(=O)/C(=C\c3ccc(N4CCOCC4)cc3C)C2=O)cc1	26	-6	-5	-2	nt	-8
CC(C)Cc1nnc(NC(=O)CCC(=O)N2CCC3(CC2)OCCO3)s1	17	1	nt	-5	-18	nt
O=C(Oc1ccc([N+](=O)[O-])cc1)N1CCC(N2CCCCC2)CC1	-7	-2	93*	?	7	2
CCOC(=O)c1nc2ccccc2c(=O)n1-c1cccc(C)c1	-1	-8	-5	-16	nt	-2
COc1ccc(N2C(=O)/C(=C/c3cccs3)C(=O)NC2=S)cc1	0	-6	nt	-6	44	-5
COc1ccc(OCC(=O)N2CCN(Cc3ccc(SC)cc3)CC2)cc1	25	-1	84*	30	26	-1
CCOc1nc(NC(C)C)nc(N2CC3CC(C2)c2cccc(=O)n2C3)n1 (stereo unspecified)	30	4	-3	11	-2	-5
COc1cccc(NP(=O)(Oc2ccc(Cl)cc2)Oc2ccc(Cl)cc2)c1	49	56*	9	30	77*	-2
O=C(Nc1ccccc1)NC1CC2CCC(C1)N2 (stereo unspecified)	-33	-5	5	-10	-8	2
O=Cc1cn(CCCOc2ccccc2)c2ccccc12	12	1	66*	-7	7	-9
Cn1ncc(Cl)c1C(=O)N1CCC2(CC1)OCCO2	18	51*	nt	-6	-6	nt
CCc1nnc(NS(=O)(=O)c2ccc(N=Cc3c(O)n(-c4ccc(Cl)cc4)c(=O)[nH]c3=O)cc2)s1	-17	-12	-8	14	0	4
COC(=O)C1=C(c2ccc(OC)c(OC)c2)C[C@@H]2CC[C@H]1N2C(=O)NC1CCCCC1	18	nt	nt	nt	-4	-3
CCCCn1c(O)c(C(C)=NCc2ccc3c(c2)OCO3)c(=O)[nH]c1=O	29	2	nt	-2	6	-6
O=C1NC(=O)C(=Cc2cc([N+](=O)[O-])ccc2N2CCCCC2)C(=O)N1	-9	5	97*	3	-7	-2
